Experimental data published in ChEMBL document CHEMBL3588789, “Synthesis and Pharmacokinetic Evaluation of Siderophore Biosynthesis Inhibitors for Mycobacterium tuberculosis” (J Med Chem, 2015).

Legend:
Rattus norvegicus [1] = experiment: Oral bioavailability in Sprague-Dawley rat at 25 mg/kg by LC-MS/MS method; format: ADME, organism-based; details: in vivo
Outline: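 Crossover in the same 3 female Sprague-Dawley rats: 25 mg/kg by oral gavage, then after a 3-day washout 2.5 mg/kg iv bolus. Serial femoral plasma quantified by LC–MS/MS. AUCs by non-compartmental analysis. Absolute bioavailability calculated individually for each rat from its oral and iv data.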

HepG2 = experiment: Cytotoxicity against human HepG2 cells assessed as reduction in cell viability incubated for 48 hrs by MTT assay; format: cell-based; details: hepg2, 48 h
Outline: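 HepG2 cells (2.5–5.0 × 10^4 per well) in EMEM with 10% FBS, in triplicate. Final compound concentrations 1–200 μM diluted from 20 mM DMSO stocks. Controls were 1% DMSO and 1% Triton X-100. Incubated 48 h at 37 °C under 5% CO2.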

[2] = Ratio of MIC for antimicrobial activity against Mycobacterium tuberculosis H37Rv to KI)app) for inhibition of Mycobacterium tuberculosis MbtA expressed in Escherichia coli
[3] = (§1) Cmax in Sprague-Dawley rat at 25 mg/kg, po by LC-MS/MS method; format: ADME, organism-based; set-up: dose 25 mg/kg, route oral; details: Sprague-Dawley, in vivo
Outline: (§2)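 Female Sprague-Dawley rats (250–274 g), catheterised, 3 per compound, dosed by oral gavage at 25 mg/kg from a 10 mg/mL solution. Femoral-vein blood taken at 0, 15, 30, 45, 60, 120, 240 and 480 min into K2EDTA. Plasma protein-precipitated with an internal standard and quantified by LC–MS/MS against standards in rat plasma. Parameters by non-compartmental analysis.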

[4] = Clearance in Sprague-Dawley rat at 2.5 mg/kg, iv by LC-MS/MS method; format: ADME, organism-based; details: in vivo
Outline: (§3)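 Female Sprague-Dawley rats (250–274 g) with dual jugular/femoral vein catheters, 3 per compound, given a single 2.5 mg/kg bolus into the jugular catheter over 5 s, 3 days after oral dosing. Vehicle was 0.05% sodium carboxymethylcellulose or 25% hydroxypropyl-β-cyclodextrin in water. Femoral blood sampled at 0–480 min into K2EDTA. Plasma analysed by LC–MS/MS with an internal standard. Non-compartmental analysis.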

[5] = AUC (0 to infinity) in Sprague-Dawley rat at 2.5 mg/kg, iv by LC-MS/MS method; format: ADME, organism-based; set-up: dose 2.5 mg/kg, route intravenous, time infinity; details: in vivo; outline: as §3
[6] = Terminal half life in Sprague-Dawley rat at 2.5 mg/kg, iv by LC-MS/MS method; format: ADME, organism-based; details: in vivo, read-out: beta t1/2
[7] = system: Mycobacterium tuberculosis; experiment: Antimicrobial activity against Mycobacterium tuberculosis H37Rv grown in GAS medium without ferric ammonium citrate at pH 6.6 incubated for 10 to 14 days by broth microdilution method; format: functional
[8] = Inhibition of Mycobacterium tuberculosis MbtA expressed in Escherichia coli using [32P]PPi, ATP and salicylic acid incubated for 20 mins by liquid scintillation counting method; details: read-out: Ki(app)
[9] = (§4) AUC (0 to infinity) in Sprague-Dawley rat at 25 mg/kg, po by LC-MS/MS method; format: ADME, organism-based; set-up: dose 25 mg/kg, time infinity, route oral; details: Sprague-Dawley, in vivo
Caco-2 [10] = experiment: (§5) Efflux ratio in human Caco2 cells after 30 to 120 mins by HPLC method; format: ADME, cell-based
Outline: (§6)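 Caco-2 cells (passage 50–70) grown 21 days on Transwell inserts, used only where TEER >300. Apical buffer pH 6.0, basolateral pH 7.4, 60 min preincubation. Compound dosed from a 20 mM DMSO stock with lucifer yellow on the donor side. Samples analysed by HPLC. Papp = (dQ/dt)/(A·C0) from cumulative sampling. Efflux ratio from B–A and A–B values.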

Caco-2 [11] = experiment: (§7) Apparent permeability from apical to basolateral side in human Caco2 cells after 30 to 120 mins by HPLC method; format: ADME, cell-based; outline: as §6
Caco-2 [12] = experiment: (§8) Apparent permeability from basolateral to apical side in human Caco2 cells after 30 to 120 mins by HPLC method; format: ADME, cell-based; outline: as §6
Rattus norvegicus [13] = experiment: as §1; format: ADME, organism-based; set-up: dose 25 mg/kg, route oral; details: in vivo, BLD = below limit of detection; outline: as §2
Rattus norvegicus [14] = experiment: as §4; format: ADME, organism-based; set-up: dose 25 mg/kg, time infinity, route oral; details: in vivo, BLD = below limit of detection
[15] = as §5; format: ADME, cell-based; details: caco-2; outline: as §6
[16] = as §7; format: ADME, cell-based; details: caco-2; outline: as §6
[17] = as §8; format: ADME, cell-based; details: caco-2; outline: as §6
Plasma [18] = experiment: Drug metabolism in Sprague-Dawley rat plasma assessed as 5'-O-[N-(Salicyl)sulfamoyl]adenosine formation at 10 uM; format: ADME, cell-free
Plasma [19] = experiment: Drug metabolism in Sprague-Dawley rat plasma assessed as 2',3'-O-Di-acetyl-5'-O-[N-(2-hydroxybenzoyl)sulfamoyl]-adenosine formation at 10 uM; format: ADME, cell-free
Liver microsome [20] = experiment: Half life in human liver microsomes at 1 uM in presence of NADPH by LC-MS/MS method; format: ADME
Outline: (§9)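 Liver microsomes (rat, mouse or pooled human, 0.5 mg/mL) in 100 mM potassium phosphate pH 7.4 with 10 mM MgCl2 and 1.0 μM compound. Preincubated, then NADPH added (water for control). Incubated 60 min at 37 °C. Acetonitrile quench, centrifugation, supernatant analysed by LC–MS/MS.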

[21] = Cmax in BALB/c mouse; format: ADME, organism-based; details: in vivo
Liver = experiment: Half life in mouse liver microsomes at 1 uM in presence of NADPH by LC-MS/MS method; format: ADME; outline: as §9
Liver microsome [22] = experiment: Half life in rat liver microsomes at 1 uM in presence of NADPH by LC-MS/MS method; format: ADME; outline: as §9
[23] = Stability in pH 1 buffer solutions assessed as compound degradation after 24 hrs at 37 degC; format: physicochemical; details: read-out: Drug degradation
Outline: (§10)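 Compound held at pH 1 or pH 12 for 24 h at 37 °C, with degradation measured.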

[24] = Stability in pH 12 buffer solutions assessed as compound degradation after 24 hrs at 37 degC; format: physicochemical; details: read-out: Drug degradation; outline: as §10
[25] = Solubility in water; format: physicochemical; details: buffer
[26] = AUC in BALB/c mouse; format: ADME, organism-based; details: in vivo
[27] = Ratio of Cmax in Sprague-Dawley rat at 25 mg/kg, po to MIC for antimicrobial activity against Mycobacterium tuberculosis H37Rv; format: ADME, organism-based; details: in vivo
Outline: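 Female Sprague-Dawley rats (250–274 g, catheterised; 3 per compound) got a 25 mg/kg gavage dose from a 10 mg/mL solution. Plasma drawn 0–480 min was read by LC–MS/MS, and Cmax was taken by non-compartmental analysis. […] Cmax was divided by MIC.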

SMILES	F (Rattus norvegicus [1]) [%]	CC50 (HepG2) [µM]	Ratio [2]	Cmax [3] [ng/mL]	clearance [4] [mL/min/kg]	AUC(0-inf) [5] [ng·h/mL]	half-life [6] [min]	MIC [7] [µM]	Ki [8] [nM]	AUC(0-inf) [9] [ng·h/mL]	Papp (Caco-2 [11]) [×10⁻⁶ cm/s]	Papp (Caco-2 [12]) [×10⁻⁶ cm/s]	also measured
CCN(CC)CC.Nc1ncnc2c1ncn2[C@@H]1O[C@H](CNS(=O)(=O)NC(=O)c2ccccc2O)[C@@H](O)[C@H]1F	1.8	> 200	112	460	2.5	17400	32.5	0.19	1.7	3130	4.2	1.34	Ratio (Caco-2 [10]): 0.32
CC(=O)O[C@@H]1[C@H](OC(C)=O)[C@@H](COS(=O)(=O)NC(=O)c2ccccc2O)O[C@H]1n1cnc2c(N)ncnc21.CCN(CC)CC													Cmax (Rattus norvegicus [13]): BLD; AUC (Rattus norvegicus [14]): BLD; efflux ratio [15]: 1.55; Papp A→B [16]: 0.62 ×10⁻⁶ cm/s; Papp B→A [17]: 0.97 ×10⁻⁶ cm/s
CC(=O)Oc1ccccc1C(=O)NS(=O)(=O)OC[C@H]1O[C@@H](n2cnc3c(N)ncnc32)[C@H](OC(C)=O)[C@@H]1OC(C)=O.CCN(CC)CC				30						48.3			Drug metabolism (Plasma [18]): metabolite_detected; Drug metabolism (Plasma [19]): metabolite_detected
CCN(CC)CC.Nc1ccc(C(=O)NS(=O)(=O)NC[C@H]2O[C@@H](n3cnc4c(N)ncnc43)[C@H](O)[C@@H]2O)c(O)c1	3.7	> 200	351	90	46.3	1050	10.6	3.12	8.9	280			
CCN(CC)CC.O=C(NS(=O)(=O)NC[C@H]1O[C@@H](n2cnc3c(NC4CC4)ncnc32)[C@H](O)[C@@H]1O)c1ccccc1O	1		65	140	9.6	3480	15.1	0.098	1.5	302			
CCN(CC)CC.O=C(NS(=O)(=O)NC[C@H]1O[C@@H](n2cnc3c(NC4CC4)nc(-c4ccccc4)nc32)[C@H](O)[C@@H]1O)c1ccccc1O	0.3		8224	100	13.6	3070	15.5	6.25	0.76	66.7	0.52	1.8	Ratio (Caco-2 [10]): 3.45
CCN(CC)CC.Nc1nc(-c2ccccc2)nc2c1ncn2[C@@H]1O[C@H](CNS(=O)(=O)NC(=O)c2ccccc2O)[C@@H](O)[C@H]1F	0.8	> 200	975	500	1.3	33000	121	1.56	1.6	2330			
CCN(CC)CC.Nc1ncnc2c1ncn2[C@@H]1O[C@H](CNS(=O)(=O)NC(=O)c2ccccc2O)C[C@H]1F	2		260	560	2.6	16000	62	0.78	3	3300			
CCN(CC)CC.Nc1ncnc2c1ncn2[C@@H]1O[C@H](COS(=O)(=O)NC(=O)c2ccccc2O)[C@@H](O)[C@H]1O	1.3	> 200		400	4.9	8650	11	0.39		1100	1.23	0.96	t1/2 (Liver microsome [20]): > 30 min; Cmax [21]: 1200 ng/mL; t1/2 (Liver): > 30 min; t1/2 (Liver microsome [22]): > 30 min; degraded at 24 h [23]: < 5%; Ratio (Caco-2 [10]): 0.78; degraded at 24 h [24]: < 5%; solubility [25]: > 50 mg/mL; AUC [26]: 977 ng·h/mL
CCN(CC)CC.Nc1ncnc2c1ncn2[C@@H]1O[C@H](CNS(=O)(=O)NC(=O)c2ccccc2O)[C@@H](O)[C@H]1O	3.5	> 200	51	700	8.4	5070	10.6	0.19	3.7		1.23	0.86	Ratio [27]: 7
NNC(=O)c1ccncc1 [ISONIAZID]	65			13500									
